Measurements published in ChEMBL document CHEMBL2429760, “Synthesis and structure evaluation of new complex butylarylpiperazin-1-yl derivatives” (Med Chem Res, 2013).

What was measured:
[1] = system: Human immunodeficiency virus 1; experiment: Antiviral activity against Human immunodeficiency virus 1 3B infected in human MT4 cells assessed as inhibition of virus-induced cytopathogenicity after 4 days by MTT assay; assay type: functional, organism-based; settings: MT4, 96 h
Method in brief: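 MT-4 cells (1 × 10^4 per well) in RPMI with or without serial compound dilutions, acutely infected with HIV-1 at m.o.i. 0.01 (100 CCID50). After 4-day incubation at 37 °C, protection from virus-induced cytopathogenicity was read as cell viability by MTT. Compounds were made as 100 mM DMSO stocks and diluted in medium.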

[2] = Cytotoxicity against human MT4 cells after 96 hrs by MTT assay; assay type: cell-based
Method in brief: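 Exponentially growing MT-4 cells seeded at 1 × 10^5 cells/ml in RPMI-1640 with 10 % FBS and penicillin/streptomycin. Incubated at 37 °C, 5 % CO2, with or without serial compound dilutions (100 mM DMSO stocks diluted in medium), run in parallel with the antiviral test. Viability by MTT after 96 h.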

Row | Compound | EC50 [1] [µM] | CC50 at 96 h [2] [µM]
1 | O=c1c2ccccc2c2c(-c3ccccc3)c3c(=O)n(CCCCN4CCN(c5ccccc5)CC4)c(=O)c3c(-c3ccccc3)c12 | > 100 | > 100
2 | O=c1c2ccccc2c2c(-c3ccccc3)c3c(=O)n(CCCCN4CCN(c5ccc(F)cc5)CC4)c(=O)c3c(-c3ccccc3)c12 | > 100 | > 100
3 | O=c1c2ccccc2c2c(-c3ccccc3)c3c(=O)n(CCCCN4CCN(c5ccccn5)CC4)c(=O)c3c(-c3ccccc3)c12 | > 100 | > 100
4 | O=c1[nH]c(=O)c2c(-c3ccccc3)c3c(c(-c4ccccc4)c12)c(=O)c1ccccc13 | > 9 | 
5 | O=c1c2ccccc2c2c(-c3ccccc3)c3c(=O)n(CCCCN4CCN(CCc5ccccc5C(F)(F)F)CC4)c(=O)c3c(-c3ccccc3)c12 | > 9 | 9
6 | O=c1c2ccccc2c2c(-c3ccccc3)c3c(=O)n(CCCCN4CCN(c5ccccc5F)CC4)c(=O)c3c(-c3ccccc3)c12 | > 100 | > 100
7 | O=c1c2ccccc2c2c(-c3ccccc3)c3c(=O)n(CCCCN4CCN(c5ccccc5Cl)CC4)c(=O)c3c(-c3ccccc3)c12 | > 100 | > 100
8 | O=c1c2ccccc2c2c(-c3ccccc3)c3c(=O)n(CCCCN4CCN(c5ccc(Cl)cc5)CC4)c(=O)c3c(-c3ccccc3)c12 | > 100 | > 100
